In the library only some 1.3% were active in any assay of this set; here they are far more common.
Lipid droplet: modulators of hepatic lipid droplet formation | AML12 mouse hepatocytes, oleate lipid droplets, BODIPY imaging | inhibition, % at 6.5 µM | 240,000 compounds, 0.4% hits | AID 1656;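 active = lipid droplet intensity inhibited by at least 50%, with more than 500 cells counted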
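Test system: AML12 hepatocytes (mouse); reagent: oleate loading, 100 µM; dosing: one dose, 6.5 µM compound; incubation: overnight exposure; signal: fluorescence imaging, 20x objective, two fields per well; read-out basis: % inhibition of corrected integrated BODIPY droplet signal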
LANA-H2A inh: blocks KSHV LANA binding to histone H2A/H2B; 320,000 compounds, 0.6% hits; Q9QR71; inhibition, % (test concentration not listed); AID 2629; cell-free LANA-H2A/H2B peptide, fluorescence polarization; in the data active = inhibition mostly above about 10%, no sharp cut-off; inactive = mostly below about 6.7%
H9c2 TAG inh: inhibitors of triacylglycerol accumulation; H9c2 cells, Nile Red lipid (TAG) fluorescence; cells loaded with 200 µM oleic acid; inhibition, % at 12.5 µM; 230,000 compounds, 0.66% hits; AID 651582;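 active = pattern-corrected inhibition of lipid staining of at least 50% with the nuclear-stain viability signal not falling by more than 50%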;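 also: 0% = DMSO wells and 100% = triacsin C control wells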
GSK3A inh: human GSK-3 alpha kinase inhibition; inhibition, % at 10 µM; 320,000 compounds, 0.1% hits; AID 2650; ADP-Glo luminescence, 60 min;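 active = more than half of replicates show inhibition above 20%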;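 also: GST-tagged GSK-3 alpha with peptide substrate and 25 µM ATP; 0% = DMSO neutral wells and 100% = GW8510 positive control wells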
Target sequence (P49840 whole entry, looked up): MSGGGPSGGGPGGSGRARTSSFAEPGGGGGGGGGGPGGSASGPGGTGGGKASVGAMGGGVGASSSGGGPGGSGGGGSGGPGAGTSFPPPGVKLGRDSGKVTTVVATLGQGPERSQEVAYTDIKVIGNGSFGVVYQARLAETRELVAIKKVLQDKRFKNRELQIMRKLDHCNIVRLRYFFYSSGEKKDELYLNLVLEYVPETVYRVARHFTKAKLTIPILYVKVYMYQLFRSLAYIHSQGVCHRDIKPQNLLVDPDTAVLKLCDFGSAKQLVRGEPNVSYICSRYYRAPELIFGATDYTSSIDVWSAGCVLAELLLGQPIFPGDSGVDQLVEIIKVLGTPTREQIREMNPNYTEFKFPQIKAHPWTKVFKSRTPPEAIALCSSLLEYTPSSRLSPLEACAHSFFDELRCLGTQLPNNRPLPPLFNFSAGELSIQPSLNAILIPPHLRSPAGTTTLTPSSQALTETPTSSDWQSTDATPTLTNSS
STK33 kinase inh: blocks human STK33 kinase activity. Q9BYT3. purified STK33, MBP phosphorylation, ADP-Glo luminescence. inhibition, % at 10 µM. 320,000 compounds, 0.073% hits. AID 2661;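 active = inhibition at or above 25%, using the most active replicate where run in duplicate; inactive = inhibition below 25%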
GSK3beta inhib: inhibitors of human GSK3beta kinase; P49841; GST-GSK3beta kinase, ADP-Glo luminescence, 60 min; stronger effect = lower value; activity score (negative = inhibition), % at 10 µM; 300,000 compounds, 0.038% hits;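 active = more than half of replicate wells score below -50%, meaning over 50% inhibition versus plate controls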;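 also: 0% = median DMSO wells and -100% = median GW8510 positive control wells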
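Test system: GST-tagged human GSK3beta kinase, cell-free; evaluation: activity score scaled between in-plate DMSO and GW8510 controls; measured by: ADP-Glo luminescence; incubation: 60 min reaction, RT; benchmarks: DMSO and 20 µM GW8510; reagent: peptide substrate plus 25 µM ATP (final); medium: Tris/MgCl2 kinase buffer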
An asterisk follows results filed as active.

Results for Cc1csc(SCC(=O)NC(=O)NCc2ccccc2)n1 ?
Lipid droplet: 9.3; LANA-H2A inh: 3.9; H9c2 TAG inh: -74.3; GSK3A inh: -1.1; STK33 kinase inh: -1.5; GSK3beta inhib: -1.7

What do the screens show for `COc1ccc(Cl)cc1NC(=O)CCCNC(=O)c1ccc(Cl)cc1`?
Lipid droplet: 44.4; LANA-H2A inh: -0.7; GSK3A inh: -1.5; STK33 kinase inh: -0.9; GSK3beta inhib: -7.2

What do the screens show for `COc1ccc(OC)c(NC(=O)COc2ccc(S(=O)(=O)NC(C)C)cc2)c1`?
Lipid droplet: 17.4; LANA-H2A inh: -1.8; GSK3A inh: -1.2; STK33 kinase inh: 1.6; GSK3beta inhib: 0.7

What do the screens show for `CCn1cc(C(=O)Nc2ccc(Cl)cc2Cl)cn1`?
LANA-H2A inh: 7.4; H9c2 TAG inh: 1.1; GSK3A inh: 6.5; STK33 kinase inh: 3.8; GSK3beta inhib: 5.0

What do the screens show for `CCOc1ccc(S(=O)(=O)NCCC(=O)N2CCN(Cc3ccccc3)CC2)cc1`?
LANA-H2A inh: 6.0; H9c2 TAG inh: -11.7; GSK3A inh: -3.8; STK33 kinase inh: -1.6; GSK3beta inhib: -0.6

How did Cn1nc(CC(=O)Nc2cccnc2N2CCOCC2)c2ccccc2c1=O do in these assays?
LANA-H2A inh: 38.5*; GSK3A inh: -2.0; STK33 kinase inh: -0.6; GSK3beta inhib: -7.8

Results for CC(C)[C@H](NC(=O)c1ccc(Cl)cc1Cl)C(=O)NNc1cccc(C(=O)O)c1 ?
LANA-H2A inh: 14.5*; H9c2 TAG inh: -1.4; GSK3A inh: -1.6; STK33 kinase inh: 5.0

Results for O=C(Cc1ccc(Cl)cc1)N1CCc2ccccc2C1 ?
LANA-H2A inh: 20.0*; H9c2 TAG inh: -6.8; GSK3A inh: -2.2; STK33 kinase inh: -2.6; GSK3beta inhib: 3.2

Results for CN1C(=O)C(O)(CC(=O)c2ccccc2O)c2cc(Br)ccc21 (centres undefined) ?
Lipid droplet: -0.1; LANA-H2A inh: 46.8*; H9c2 TAG inh: 45.5; GSK3A inh: -0.4; STK33 kinase inh: 0.1; GSK3beta inhib: 1.7

Results for COc1cccc(N(CC(=O)NCC2CCCO2)C(=O)CCC(=O)Nc2nccs2)c1 (centres undefined) ?
Lipid droplet: 2.7; LANA-H2A inh: 29.0*; H9c2 TAG inh: -4.3; GSK3A inh: -1.4; STK33 kinase inh: 4.8; GSK3beta inhib: -25.3

Results for COc1ccc(S(=O)(=O)N2CCOC2CNC(=O)C(=O)NCC(C)C)cc1 (centres undefined) ?
Lipid droplet: 2.0; LANA-H2A inh: 2.4; H9c2 TAG inh: 2.8; GSK3A inh: 2.2; STK33 kinase inh: -2.0; GSK3beta inhib: -0.2

Results for CCOC(=O)C1CCCN(C(=O)c2cccc(S(=O)(=O)N3CC(C)OC(C)C3)c2)C1 (centres undefined) ?
Lipid droplet: -3.1; H9c2 TAG inh: 1.2; GSK3beta inhib: 1.6

Results for Brc1cccc(-c2n[nH]c(-c3ccccc3)n2)c1 ?
Lipid droplet: 7.1; LANA-H2A inh: 17.5*; H9c2 TAG inh: 0.4; GSK3A inh: -3.1; STK33 kinase inh: 3.4; GSK3beta inhib: 2.5

Results for CCC(NC(=O)C1C2C=CC(C2)C1C(=O)O)c1ccc(C)cc1 (centres undefined) ?
Lipid droplet: 13.4; LANA-H2A inh: 103.5*; H9c2 TAG inh: -8.1; GSK3A inh: 3.6; STK33 kinase inh: 11.9; GSK3beta inhib: -7.8

What do the screens show for `N#Cc1cc(Oc2ccccc2)c(-n2nnc3ccccc32)cc1C#N`?
Lipid droplet: -8.8; LANA-H2A inh: 26.3*; H9c2 TAG inh: -5.0; GSK3A inh: -4.2; STK33 kinase inh: -2.6; GSK3beta inhib: 2.5

Results for COc1ccc(N2C(=O)CSC2c2ccccc2[N+](=O)[O-])cc1 (centres undefined) ?
Lipid droplet: -10.4; LANA-H2A inh: active; H9c2 TAG inh: -2.2; GSK3A inh: 0.5; STK33 kinase inh: -0.2; GSK3beta inhib: -2.6

How did CC(C(=O)NC1CC1)c1ncc(C(F)(F)F)cc1Cl (centres undefined) do in these assays?
Lipid droplet: -3.2; LANA-H2A inh: -3.9; H9c2 TAG inh: 8.5; GSK3A inh: -4.1; STK33 kinase inh: -0.5; GSK3beta inhib: 3.7

How did Cc1cc(C)c(S(N)(=O)=O)c(C)c1N(C)S(=O)(=O)c1ccc(Cl)cc1 do in these assays?
Lipid droplet: -25.2; LANA-H2A inh: 12.3*; H9c2 TAG inh: -14.6; GSK3A inh: -1.7; STK33 kinase inh: 0.3; GSK3beta inhib: -2.1

Results for COc1ccc(N=Nc2nc3ccc(Br)cc3n2C)cc1 ?
LANA-H2A inh: 88.3*; H9c2 TAG inh: -18.5; GSK3A inh: 0.4; STK33 kinase inh: 2.2; GSK3beta inhib: 1.8

What do the screens show for `CCn1cc(C(=O)O)c(=O)c2cc(F)c(N3CCN(C)CC3)cc21`?
Lipid droplet: 2.6; LANA-H2A inh: 2.5; GSK3A inh: -1.8; STK33 kinase inh: -0.3; GSK3beta inhib: -3.1

What do the screens show for `CCNC1=C(Cl)C(=O)c2ccccc2C1=O`?
Lipid droplet: 3.1; LANA-H2A inh: -3.3; H9c2 TAG inh: 61.7*; GSK3A inh: -0.8; STK33 kinase inh: -0.1; GSK3beta inhib: -4.7

How did CC(C)c1nc(SCC(=O)N2CCCCCC2)c2c(=O)n(C)c(=O)n(C)c2n1 do in these assays?
Lipid droplet: -1.2; LANA-H2A inh: 52.8*; H9c2 TAG inh: 6.8; GSK3A inh: 1.7; STK33 kinase inh: 0.3; GSK3beta inhib: 0.8

Results for COCCCNc1nc(N)c([N+](=O)[O-])c(N2CCCCCC2)n1 ?
Lipid droplet: 12.4; LANA-H2A inh: -1.0; GSK3A inh: 54.2*; STK33 kinase inh: 0.2; GSK3beta inhib: 0.2

What do the screens show for `CC1Cc2ccccc2N1C(=O)CNCCCN(C)C` (centres undefined)?
Lipid droplet: 11.0; LANA-H2A inh: 2.8; GSK3A inh: 0.4; STK33 kinase inh: -0.5; GSK3beta inhib: -2.6

Results for Cn1nc(C(=O)Nc2cc(Cl)ccc2N2CCCC2)c2ccccc2c1=O ?
LANA-H2A inh: 48.4*; H9c2 TAG inh: 4.8; GSK3A inh: -1.8; STK33 kinase inh: 0.6

How did Cc1cccc(C(=O)OCC(=O)NCc2cccs2)c1 do in these assays?
Lipid droplet: 13.8; LANA-H2A inh: -1.6; H9c2 TAG inh: -7.7; GSK3A inh: 0.5; STK33 kinase inh: -1.9; GSK3beta inhib: -0.3

Results for CCOC(=O)C1=C(C)NC(C)=C(C(=O)OCC)C1C(=O)OCC(=O)N(C)C1CCS(=O)(=O)C1 (centres undefined) ?
Lipid droplet: 17.3; LANA-H2A inh: 19.6*; H9c2 TAG inh: 11.3; GSK3A inh: 0.3; STK33 kinase inh: -3.2; GSK3beta inhib: 0.9

Results for Cc1ccc(C2/C(=C(\O)c3c(C)nc4c(C)cccn34)C(=O)C(=O)N2CCN(C)C)o1 (centres undefined) ?
H9c2 TAG inh: 2.7

What do the screens show for `COc1ccc(C2CC(=O)c3cnc(NC(=O)c4ccccc4)nc3C2)c(OC)c1` (centres undefined)?
LANA-H2A inh: 0.2; GSK3A inh: -1.1; STK33 kinase inh: 1.0; GSK3beta inhib: -4.8
